The data set concerns MS2 coat protein. Description: apparent Kd, MS2 coat protein; higher = weaker binding; RNA-MaP array. A digest of the protocol: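 Incubations were done at room temperature with fluorescently labeled MS2 coat protein at 1.5 nM to 3 μM and designed RNAs transcribed on an Illumina sequencing chip from sequenced DNA templates, with or without input ligand. Apparent Kd is the median of binding curves fitted for each cluster. Designs with fewer than 10 measured clusters were excluded.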

Setting [1] is: designed as: OFF switch for flavin mononucleotide, no ligand.
The mark [2] stands for this setting: ligand present: flavin mononucleotide, designed as: OFF switch for flavin mononucleotide.
Setting [3] is: designed as: ON switch for flavin mononucleotide, no ligand.
[4] abbreviates: ligand present: flavin mononucleotide, designed as: ON switch for flavin mononucleotide.
The mark [5] stands for this setting: designed as: ON switch for tryptophan, no ligand.
Setting [6] is: ligand present: tryptophan, designed as: ON switch for tryptophan.

Regarding “UAAGCACAUCAGAAGGCGCAUUAGUUGAACUUGCGAGGAUAUGAUCUGUCCUCAUCAACAUGAGGAUCACCCAUGUGUCAGCUC”, the “apparent Kd” value was 37.6 nM under setting [1] and 140 nM under setting [2].
Consider “UGACUCUCUGUCAGGAUAUAACAAGCUACAGUUUAUUAGAAGGGACAUGAGGAUCACCCAUGUUGAACACCCGA”, for which the “apparent Kd” value runs as follows: under setting [1], 7.94 nM; under setting [2], 7.98 nM.
Regarding “ACUGCUGUAGGAUAUCAACGAAAUAACAUGAGGAUCACCCAUGUGGCAGUGAUCAGCAGUUGAGAAGGACAUGGCC”, the “apparent Kd” value runs as follows: under setting [1], 10.9 nM; under setting [2], 11.3 nM.
Taken in the same sequence, the figures for “AGAGCACAUGAGGAUCACCCAUGUUAGGAUAUAAGUCUGGAUCUACCUGAGCCCGAUCUUAGAAGGAACGGUGU” were 11 nM and 11.6 nM.
“CAAAACUGAGGAUAUACAAAGAAAUGGAACAUAGUACAGUAACAUGAGGAUCACCCAUGUAGAAGGCAGGACUA”: the “apparent Kd” value came out at 6.01 nM under setting [1] and 6.6 nM under setting [2].
Consider “UGCUUUUACGGAGGAUAUCUUUGGUCGUUAUGAAGAGAAGGCCGUCCUAACAUGAGGAUCACCCAUGUAUCUCAUUACAGUCUC”, for which the “apparent Kd” value reads like this: under setting [3], 22.9 nM; under setting [4], 16.3 nM.
On to “AUAUUGUUUAUAGGAUAUUACACUAAGGUGACAUGAGGAUCACCCAUGUCCUCAACCACACGACUUAAGAAGGAUAAACGUUGG”, for which the “apparent Kd” value turned out to be 46.5 nM under setting [1] and 54.9 nM under setting [2].
Consider “CAAGACAUGAGGAUCACCCAUGUGGUGUACCGAGGACCGGUACGGCCGCCACUCGUUCAUCGGUCGACAAGCUACCCUUCAAGGU”, for which the “apparent Kd” value reads like this: under setting [5], 24.2 nM; under setting [6], 38.7 nM.
Take “GUAUGAGAAGCAUAUACAUGAGGAUCACCCAUGUCCUCAGCGGAGGAUAUGUCUUUCAGGAGUAUACAGAAGGCCGCGGAAUUC”: the “apparent Kd” value by setting is: under setting [1], 346 nM; under setting [2], 260 nM.
Regarding “GCACGGGCGAUCGGCACUUUUACUAAUAUACGAGGACCGGUACGGCCGCCACUCGAGCUAAGACAUGAGGAUCACCCAUGUAACG”, the “apparent Kd” value reads like this: (designed as: OFF switch for tryptophan, no ligand) 26.2 nM; (ligand present: tryptophan, designed as: OFF switch for tryptophan) 49.3 nM.
For “UACGGUGCAGGAUAUCGAAUUUCAAACAUGAGGAUCACCCAUGUCUAAUAUGGCGACUAACGAGAAGGGCAGGAAG”, the “apparent Kd” value under setting [1] was determined as 16.2 nM and the “apparent Kd” value under setting [2] amounted to 16 nM.
Taken in the same sequence, the figures for “CGGCGACAUGAGGAUCACCCAUGUUAGGAUAUUCAGUUAACUGUGUUUGAUCGUUUGAGAAGAAGGAACGUGAG” were 10.7 nM and 10.2 nM.
For the sequence “GAAAUAGUAGUUAGGAUAUGUAAUUGAAGACAUAUACAGAAGGAACAUGAGGAUCACCCAUGUAUUGGGAUGGA”, the “apparent Kd” value was 196 nM under setting [1] and 126 nM under setting [2].
For the sequence “GGCUUCCCAAGAGGAUAUGCGGUAAUUAUCUACAUGAGGAUCACCCAUGUUUUUAACUCAAGUCCGCAGAAGGCUUAAGGAUAU”, the “apparent Kd” value under setting [3] worked out at 5.13 nM and the “apparent Kd” value under setting [4] came to 5 nM.
On to “CUAUACGUAACAUGAGGAUCACCCAUGUUCAGGUGACCAGGAAGAAGGGCUAGCAGAGUAGUUCAGCAGGAUAUUCGAUUAGAC”, for which the “apparent Kd” value turned out to be 38.6 nM under setting [1] and 28.9 nM under setting [2].
In the case of “CUCUUAGAAGGAUAUUAAUAAUGUUACAUGAGGAUCACCCAUGUCUCAAUAUGUGACCGUUAAGAAGGUCUAUCGC”, the “apparent Kd” value stood at 9.2 nM under setting [1] and 8.16 nM under setting [2].
With “GGAAUGUCAGGAUAUCUAAUUACCCAGAAAGAUAUGGAACCAGAGAAGGGACAUGAGGAUCACCCAUGUAUAAC”, the “apparent Kd” value is, setting by setting: under setting [1], 10.2 nM; under setting [2], 12.4 nM.
With “AACGUCAACGUAAGGAUAUGCAGUAAGAGCGACAGGCAGAAGGUACAUGAGGAUCACCCAUGUUAACAGAACGG”, the “apparent Kd” value under setting [1] was 8.79 nM and the “apparent Kd” value under setting [2] is 9.6 nM.
As for “GACAUGAGGAUCACCCAUGUUAAAGAUCCCAGCAUGCAACUCAGAAGGCUAAACUGUGGAUAGAAAGAGGAUAUGAGUUUAUAC”, the “apparent Kd” value under setting [1] is 9.62 nM and the “apparent Kd” value under setting [2] is 9.57 nM.
As for “CGAGUUUGCAAAGGAUAUCGGUUUUGAACAGACCGAGAAGGUUGACUGUACAUGAGGAUCACCCAUGUGUGCUCGAUAUAAAGA”, the “apparent Kd” value stood at 7.72 nM under setting [3] and 7.04 nM under setting [4].
In the case of “AGCUUAAUUAUAGGAUAUGAGAGGACAUGAGGAUCACCCAUGUAGAUGUUUGCCACAUAGCCAGUUCAGAAGGAUAGAGCACCA”, the “apparent Kd” value by setting is: under setting [1], 24.9 nM; under setting [2], 19.4 nM.
“GAACACCAGAAGAAGGGAGACAUGAGGAUCACCCAUGUUUAAAUACGAAAUAAGGUAAAAGCAACACAGGAUAUUCGGCUCUAC”: the “apparent Kd” value by setting is: under setting [3], 22.6 nM; under setting [4], 18 nM.
Turning to “UAGGACAUGAGGAUCACCCAUGUUGUACGGCGAGGACCGGUACGGCCGCCACUCGAGGCGUAAGUAGUAAAGAAUCUGAUUCAAU”, the “apparent Kd” value reads like this: under setting [5], 21.4 nM; under setting [6], 24.1 nM.
For “CCUUAGUGAGGAUAUGCAUAGCCUUGGCGGCCAGGAGCCAAGCAGAAGGCACAUGAGGAUCACCCAUGUCCGGU”, the “apparent Kd” value under setting [1] amounted to 16.6 nM and the “apparent Kd” value under setting [2] amounted to 22.8 nM.
As for “AAUCGCCUGGGUCGCAUCCUUGCUCCGGAUACCAGUCAAUAGUUGGACCCUUGGCAGCCGUAGACAUGAGGAUCACCCAUGUAUA”, the “apparent Kd” value reads like this: (designed as: OFF switch for theophylline, no ligand) 53.8 nM; (ligand present: theophylline, designed as: OFF switch for theophylline) 109 nM.
In the case of “UUCACAGUGCAAGGAUAUGACAGUUUACAUGAGGAUCACCCAUGUUGGUCCUAUUCAGAAUGAGAUCAGAAGGUGCUAAUAUGU”, the “apparent Kd” value was determined as 18.6 nM under setting [1] and 36.1 nM under setting [2].
For the sequence “CGACUCCCAGAGAAGGCCGCAAACAUGAGGAUCACCCAUGUACUACCUGAGUCUCGGGCGGUACCGGAGGAUAUCUAGGCUCGC”, the “apparent Kd” value is 26.6 nM under setting [3] and 10.9 nM under setting [4].
Turning to “UAUGUACAUGAGGAUCACCCAUGUCAGGAUAUCUUCGAUUAGACCAUUAGCGCCGCGGAGAGAAGGGACGUAGA”, the “apparent Kd” value under setting [1] was determined as 16 nM and the “apparent Kd” value under setting [2] came to 15.1 nM.
Consider “AAGAAAUUCUCACAUGAGGAUCACCCAUGUCCACACGACUAGAGAAGGGCCUUCUACGUGCACUGGCAGGAUAUCUAACCGGGA”, for which the “apparent Kd” value runs as follows: under setting [1], 140 nM; under setting [2], 87.5 nM.
Consider “ACGGUUCGAGGAUAUGUCGGUAGUUACAUGAGGAUCACCCAUGUUGUGACAUCGUGGUGGACAGAAGGCGACAUCC”, for which the “apparent Kd” value reads like this: under setting [1], 201 nM; under setting [2], 119 nM.
Regarding “GAAUUAGUGUUGGAGGAUAUCCCAUGUCUUACAUGAGGAUCACCCAUGUCCGGACAACGACAAAAGGAGAAGGCCAUCAUCAUGUC”, the “apparent Kd” value worked out at 772 nM under setting [3] and 80.8 nM under setting [4].
For “AUUAAGUCGACAGGAUAUCCGUACUUUGAGUAAGGAGAAGGGUCUACAAAGGUACAUGAGGAUCACCCAUGUGACUUGGCCGUC”, in that order: 10.1 nM and 7.7 nM.
For the sequence “AAGUUACACAAGAAGGAGGGCGACUUUUUCACAUGAGGAUCACCCAUGUAUCCUCUUGGAGGAACCUAGGAUAUUGCUAAGCGU”, the “apparent Kd” value was determined as 175 nM under setting [1] and 170 nM under setting [2].
In the case of “UGCUGCUCGAGAGGAUAUACGAAAUGGAACAUGAGGAUCACCCAUGUAUAUCUCCACAAACAGACGUAGAAGGCACAAUAAGGA”, the “apparent Kd” value reads like this: under setting [3], 58.2 nM; under setting [4], 45.8 nM.
For “UGAUUAUACUUUGAGGAUAUACUAGGACUCACAUGAGGAUCACCCAUGUGUGCGGCUAUACGAGCGUAGAAGGCAAAUACUCCGGC”, in that order: 9.31 nM and 7.91 nM.
For “UCAGAUGUGAAGGAUAUUCCGCGAGCAGCUACGGAAGAAGGUCAAACAUGAGGAUCACCCAUGUGUCUCCCGGG”, the “apparent Kd” value was 14.4 nM under setting [1] and 22.4 nM under setting [2].
